# Most compounds without a hit are left out; they make up all but 1.6% or so of the library.
# Bfl-1 A1 inh: caspase 3/7 activation in MEF A1-2A-BIM cells, primary screen, A1 inhibitor project, cell-based, luminescence, HTS. Caspase-Glo 3/7 luminescence, 3 h; percent of clofoctol response, vehicle zero. AID 2462, 2010. 0.066% of 330,000 active. caspase activation, % (no concentration beside the values);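 active = over half of replicate activation scores above 10%, or exactly half above 10 with the replicate mean above 10; inconclusive = replicate mean below 10 yet half the replicates above 10; inactive = over half of replicates below 10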
# SR-BI HDL uptake: inhibitors of SR-BI mediated HDL lipid uptake, primary screen, ldlA[mSR-BI] cells, fluorescence, single point; AID 488896, 2010; inhibition, % at 12.5 µM; 0.96% of 320,000 active; ldlA[mSR-BI] CHO cells, DiI-HDL uptake fluorescence, 3 h;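 active = mean replicate inhibition of at least 70% and a set share of replicates each scoring 70 or more; inconclusive = meets just one of the two criteria; inactive = fails both criteria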;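 note: 0% = median of neutral control wells and 100% = median of positive control wells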
# Target sequence (Q61009 whole entry, looked up): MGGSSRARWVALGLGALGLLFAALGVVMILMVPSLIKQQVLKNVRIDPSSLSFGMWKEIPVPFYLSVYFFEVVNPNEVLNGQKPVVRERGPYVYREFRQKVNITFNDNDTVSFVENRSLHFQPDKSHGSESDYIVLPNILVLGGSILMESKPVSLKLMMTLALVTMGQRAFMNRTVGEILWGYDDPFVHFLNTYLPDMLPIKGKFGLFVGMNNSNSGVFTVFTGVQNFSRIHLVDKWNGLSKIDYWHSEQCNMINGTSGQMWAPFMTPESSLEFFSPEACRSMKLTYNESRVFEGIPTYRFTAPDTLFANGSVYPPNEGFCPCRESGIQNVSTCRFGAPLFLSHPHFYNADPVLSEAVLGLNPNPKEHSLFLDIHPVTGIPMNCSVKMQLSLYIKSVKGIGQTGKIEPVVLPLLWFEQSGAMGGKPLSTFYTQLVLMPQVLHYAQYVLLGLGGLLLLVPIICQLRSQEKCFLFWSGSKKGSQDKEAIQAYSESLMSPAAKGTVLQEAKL
# Vif imaging: HIV Vif self-association inhibitors, primary screen, imaging, HEK293T, single point | HEK293T cells, Vif self-association by quenched fluorescence, 24 h | inhibition, % at 7.49 µM | 0.35% of 340,000 active; in the data active = inhibition above about 50%, passing the limit was not always enough; inconclusive = no clear call, values can overlap the other calls; inactive = below about 31%
# SR-BI DiI-HDL act: activators of SR-BI mediated DiI-HDL uptake, primary screen, ldlA[mSR-BI] CHO cells, DiI fluorescence | 3 h; 100 = double the neutral-control signal | activation, % at 12.5 µM | 0.096% of 320,000 active;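 active = mean replicate activation of at least 60% and every replicate at or above 60%; inconclusive = mean or all-replicate condition met, but not both; inactive = mean below 60% and not all replicates reaching 60%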;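 note: 0% = median plate neutral-control signal and 100% = twice that signal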
#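 Material: SR-BI-overexpressing, LDLR-lacking CHO cells | Dosing: Single compound concentration, delivered by pin transfer | Probe or stimulus: Labelled HDL, 10 µg/mL | Signal: Bottom-read cell fluorescence after medium removal, ex 550/em 595 nm | Schedule: 3 h, 37 °C | Evaluation: HDL uptake via cellular fluorescence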
# H9c2 TAG inh: inhibitors of triacylglycerol accumulation, primary screen, cell-based, uHTS, fluorescence, H9c2; H9c2 cells, Nile Red lipid (TAG) fluorescence; cells loaded with 200 µM oleic acid; inhibition, % at 12.5 µM; 0.66% of 230,000 active; AID 651582, 2012;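 active = pattern-corrected inhibition of lipid staining of at least 50% with the nuclear-stain viability signal not falling by more than 50%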;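 note: 0% = DMSO wells and 100% = triacsin C control wells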
# The depositor's hits bear a star; ? = inconclusive; . = not tested or not shown.
SMILES,Bfl-1 A1 inh,SR-BI HDL uptake,Vif imaging,SR-BI DiI-HDL act,H9c2 TAG inh
COc1ccc(OCc2cnc(Cl)s2)cc1,-1.3,-16.5,54.5*,16.5,.
CN=C1SC(CC(=O)Nc2ccccc2F)C(=O)N1/N=C/c1ccc(O)c(OC)c1 (configuration not stated),0.0,74.3*,-2.2,-74.3,18.9
CCOC(=O)C[C@@H](C#N)NC(=O)[C@@H]1CCCN1C(=O)[C@@H](NC(=O)c1ccc(N)c(Cl)c1)C(C)(C)C,.,.,75.5*,.,-5.5
CSc1nccc(NC(=O)c2cccc(Br)c2)n1,0.0,20.7,0.9,-20.7,.
CSCCC(N=C(NS(=O)(=O)c1ccc(C)cc1)c1ccccc1)C(=O)O (configuration not stated),0.6,.,-3.4,.,1.0
CCCCOc1ccc(S(=O)(=O)N2CCN(C)CC2)cc1,0.5,-2.0,-2.3,2.0,6.4
COc1cc2[nH]c(=O)n(CCCC(=O)NC3CCCCC3)c(=O)c2cc1OC,0.0,3.8,55.2*,-3.8,.
CC1CCc2c(sc3ncn(CC(=O)N=Nc4c(O)[nH]c5ccccc45)c(=O)c23)C1 (configuration not stated),0.8,.,0.5,.,-2.7
COc1ccc(/C=N/NC(=O)c2nnn(-c3nonc3N)c2-c2cccc(OC)c2)cc1,-1.6,30.0,5.6,-30.0,.
COc1ccccc1/C=N/NC(=O)c1cccc2ccccc12,1.0,77.0*,-3.3,-77.0,3.7
Oc1ccc2ccccc2c1C1Nc2cccc3cccc(c23)N1,0.6,34.7,-2.3,-34.7,.
O=C(NC1CCCCC1)c1cc(S(=O)(=O)N2CCCC2)ccc1Cl,0.9,-9.2,9.4,9.2,.
COc1ccccc1N1CCN(C(=O)c2cc(-c3ccc(F)cc3)[nH]c2C)CC1,-0.3,46.9,-5.3,-46.9,.
Cc1ccc(S(=O)(=O)CC(=O)Nc2nnc(C(C)C)s2)cc1,-1.0,14.6,58.4*,-14.6,.
COc1ccccc1-c1cc(NC=O)c2ncc(-c3cccc(C(C)=O)c3)n2c1,.,.,.,.,15.4
CCOC(=O)Cn1nc(C)c(NC(=O)COc2ccc(OC)cc2)c1C,0.4,.,-1.8,.,6.7
CCOC(=O)C1CCCN(CC(=O)Nc2c(C(=O)OC)[nH]c3ccc(Cl)cc23)C1 (configuration not stated),-0.5,35.8,61.4*,-35.8,.
COc1cc(/C=C(/C#N)c2nc3ccccc3[nH]2)ccc1OCC(=O)Nc1ccccc1C(C)C,10.0*,22.0,-2.6,-22.0,.
CN(C)CCCN(C(=O)CCc1ccccc1)c1nc2ccc(Br)cc2s1,0.3,-7.5,16.2,7.5,98.2*
CCCC(=O)NC(c1ccc(Cl)cc1)c1ccc2cccnc2c1O (configuration not stated),1.0,9.0,30.1,-9.0,63.1
CC(O)CN(C)CC/C=C1/c2ccccc2CSc2ccccc21 (configuration not stated),0.5,-2.5,86.2*,2.5,.
CCOC(=O)c1sc(NCc2ccco2)c(-c2nc3ccccc3s2)c1N,0.0,87.7*,-5.1,-87.7,.
C[C@@H]1CN([C@@H](C)CO)C(=O)c2cc(N(C)C)ccc2O[C@@H](C)CCCCO[C@@H]1CN(C)Cc1ccc2c(c1)OCO2,.,.,1.0,.,-1.1
CCN(CC)CC(C)(C)C(=O)/C=C/c1ccc(/C=C/C(=O)C(C)(C)CN(CC)CC)cc1,.,-4.2,24.4,4.2,112.3*
CCC(C)NC(=O)c1cc2c(=O)n(CC)c3ccccc3c2s1 (configuration not stated),-0.2,74.4*,1.5,-74.5,.
SMILES,Bfl-1 A1 inh,SR-BI HDL uptake,Vif imaging,SR-BI DiI-HDL act,H9c2 TAG inh
CCOC(=O)c1ccc(S(=O)(=O)N2CCC(C(=O)O)CC2)cc1,-0.1,-69.5,10.6,69.5*,.
COc1ccc(NC(=O)c2ccccc2[N+](=O)[O-])cc1,-0.4,-18.1,1.9,18.1,.
COc1ccccc1/C=N/NC(=O)c1ccc(=O)n(C)c1,-0.3,35.5,-4.6,-35.5,3.0
O=C(C=Cc1ccccn1)c1ccccc1,.,10.3,70.0*,-10.3,14.9
CN(C)S(=O)(=O)c1ccc(-c2csc(N/N=C/c3ccc(O)cc3)n2)cc1,-0.7,87.2*,-4.0,-87.2,48.6
COc1cc(/C=N\NC(=O)c2ccc(-c3ccccc3)cc2)cc(OC)c1O,0.5,91.7*,-4.1,-91.7,7.0
COC(=O)C(Cc1ccc(O)cc1)NC(=O)C(C)NC(=O)c1ccc(C(C)(C)C)cc1 (configuration not stated),0.8,-2.3,1.8,2.3,.
CC(=O)Oc1c(-c2ccco2)oc2ccccc2c1=O,-1.0,-5.9,-2.9,5.9,3.1
CC(=O)c1c(C)c(C)c2n1CCn1c(C)ccc1-2,-0.1,31.7,0.1,-31.7,8.9
O=C(N/N=C/c1ccccc1[N+](=O)[O-])c1ccc(COc2ccccc2-c2ccccc2)cc1,-0.8,76.8*,1.8,-76.8,.
C/C(=N\N1CCN(c2ccccc2)CC1)c1ccc(O)cc1,.,13.6,4.4,-13.6,.
O=C(CCCn1c(=O)c2cccn2c2cccnc21)NCCc1ccc(Cl)cc1,-1.1,78.8*,2.4,-78.9,.
COc1ccccc1-c1cnn2c(NC3CCCC3)cc(C)nc12,0.0,86.4*,.,-86.4,.
Oc1ccc(/C=N/Nc2nccnc2Cl)c(O)c1,-7.5,-11.7,81.0*,11.7,-50.0
COC(CNC(=O)CCc1c(C)nc2c(c(C)nn2-c2ccc(C)cc2)c1C)OC,0.6,51.6,-3.9,-51.6,.
CC1(C(=O)Nc2ccccc2)Cc2c(-c3ccc4c(c3)OCO4)ccnc2O1 (configuration not stated),.,.,16.3,.,-5.7
COCCN=c1scc(-c2cccs2)n1/N=C/c1ccc(O)c(O)c1O,-0.3,69.1,-0.6,-69.1,18.7
C[C@@H]1CN([C@H](C)CO)C(=O)CCCn2cc(nn2)CO[C@H]1CN(C)C(=O)c1ccccc1,.,.,69.7*,.,.
COC(=O)N/N=C/c1cc(Cl)cc(Cl)c1OCc1ccc(F)cc1,-1.2,83.6*,-1.7,-83.6,.
CC(=O)Nc1ccc(-c2ccnc3c2CC(C(=O)NCc2ccccc2)O3)cc1 (configuration not stated),.,.,66.0*,.,49.9
CCN(C(=O)COC(=O)c1cc(S(=O)(=O)N(C)C)ccc1Cl)C1CCS(=O)(=O)C1 (configuration not stated),1.1,18.7,0.1,-18.7,0.6
CCOc1ccccc1/C=N/NC(=O)c1cc(C(C)C)[nH]n1,0.7,72.5*,0.4,-72.5,.
Cn1c(=O)c2cc(NC(=O)Cc3ccccc3F)ccc2n1-c1ccc(C(C)(C)C)cc1,.,.,23.0,.,21.7
C=CCNc1sc(C(=O)c2ccccc2)c(N)c1-c1nc2ccccc2s1,-2.1,90.9*,-3.4,-90.9,27.0
COc1ccc(NC(=O)Cc2csc(NC(=O)Nc3ccccc3OC)n2)c(OC)c1,-0.1,64.0,-14.8,-64.0,-0.3
COc1cc2c(cc1OC)C(=Cc1ccc(N(C)C)cc1)C=C2,.,76.4*,-2.0,-76.4,2.0

# High-throughput results as filed in PubChem BioAssay.
